Here are results for two compounds from ChEMBL document CHEMBL1126893, “Synthesis and CLOGP correlation of imidooxy anticonvulsants” (J Med Chem, 1993).

Common to all, as to assay type: functional
The test system of assay [1] is Mus musculus. The assay can be described thus: Time of peak effect of toxicity of compound was measured by both MES and sc Met test in mice. The method, boiled down: (§1)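 Phase II quantification in mice after ip dosing. ED50 (scMet or MES) measured at the time of peak effect. TD50 (rotorod neurologic deficit) measured at the time of peak neurologic deficit. Medians and 95% confidence limits by the Litchfield-Wilcoxon method. Protective index = TD50/ED50. Time of peak effect determined in the MES or scMet test.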

Assay [2] deals with Mus musculus. The assay can be described thus: Elevation of threshold for electroshock induced seizures in mice was measured by ip administration after 0.5 hr at the dose of 250 mg/kg; No. of mice protected/no tested 5/8. As to conditions: route intraperitoneal.
Assay [3] deals with Mus musculus. In words: Anticonvulsant activity was measured by rotarod toxicity test on mice at 30 min at the dose of 300 mg/kg; number of animals protected/number of animals tested 1/4.
The test system of assay [4] is Mus musculus. The assay can be described thus: Anticonvulsant activity was measured by rotarod toxicity teston mice at 0.25 hr at the dose of 100 mg/kg; number of animals protected/number of animals tested 0/2.
Assay [5] has as its system Mus musculus. The assay can be described thus: Anticonvulsant activity was measured by maximal electroshock test on mice at 4 h at the dose of 300 mg/kg; number of animals protected/number of animals tested 1/1.
Assay [6] concerns Mus musculus. In words: Effective dose was measured in mouse by subcutaneous pentylenetetrazole method by ip administration. The method, boiled down:
as §1

For assay [7], the system named is Mus musculus. In words: Time of peak effect of activity of compound was measured by both MES and sc Met test in mice. The method, boiled down: as §1
For assay [8], the system named is Mus musculus. In words: Elevation of threshold for electroshock induced seizures in mice was measured by ip administration after 0.5 hr at the dose of 100 mg/kg; No. of mice protected/no tested 1/12. The note with it: route intraperitoneal.
The species named for assay [9] is Mus musculus. In words: Protective index (TD50/ED50) value in scMET test in mice. The method, boiled down:
as §1

Assay [10] is filed under the species Mus musculus. In words: Protective index (TD50/ED50) value in MES test in mice.
The subject of assay [11] is Mus musculus. In words: Anticonvulsant activity was measured by maximal electroshock test on mice at 0.25 hr at the dose of 100 mg/kg; number of animals protected/number of animals tested 0/2.
Assay [12] deals with Mus musculus. The assay can be described thus: Anticonvulsant activity was measured by rotarod toxicity test on mice at 1 hr at the dose of 100 mg/kg; number of animals protected/number of animals tested 0/2.
The test system of assay [13] is Mus musculus. In words: Anticonvulsant activity was measured by subcutaneous pentylenetetrazole test on mice at 4 hr at the dose of 300 mg/kg; number of animals protected/number of animals tested 1/1.
Assay [14] has as its system Mus musculus. The assay can be described thus: Anticonvulsant activity was measured by rotarod toxicity test on mice at 4 h at the dose of 300 mg/kg; number of animals protected/number of animals tested 0/2.
The subject of assay [15] is Mus musculus. In words: Elevation of threshold for electroshock induced seizures in mice was measured by ip administration after 0.5 hr at the dose of 150 mg/kg; No. of mice protected/no tested 3/12. The note with it: route intraperitoneal.
For assay [16], the species on record is Mus musculus. The assay can be described thus: ED50 value of compound was expressed as dose protecting 50% of mice from tonic hind limb extension. As to conditions: Hindlimb. The method, boiled down:
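Maximal electroshock test in male CF1 mice (23-34 g). Compound given as a 0.5% methylcellulose suspension ip or po, with testing at 0.5 h after several doses. Endpoint is protection from tonic hind limb extension.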

Assay [17] relates to Mus musculus. In words: Anticonvulsant activity was measured by subcutaneous pentylenetetrazole test on mice at 30 min at the dose of 300 mg/kg; number of animals protected/number of animals tested 1/1.
Assay [18] deals with Mus musculus. In words: Elevation of threshold for electroshock induced seizures in mice was measured by ip administration after 0.5 hr at the dose of 200 mg/kg; No. of mice protected/no tested 5/12. The note with it: route intraperitoneal.
For assay [19], the system named is Mus musculus. The assay can be described thus: Anticonvulsant activity was measured by maximal electroshock test on mice at 30 min at the dose of 300 mg/kg; number of animals protected/number of animals tested 1/1.
The test system of assay [20] is Mus musculus. In words: Effective dose was measured in mouse by maximal electroshock method by ip administration. In outline: as §1

As to `O=C1CC2(CCCC2)C(=O)N1OCc1ccc(Cl)cc1Cl`, the TPE in the assay with Mus musculus [1] stood at 0.5; in the assay with Mus musculus [7] it was 1. Also, the Protection in the assay with Mus musculus [2] came to 62.5%; in the assay on Mus musculus [8], 8.33%; with Mus musculus [15] it was 25%; in the assay on Mus musculus [18], 41.7%. For the same compound, the Ratio turned out to be 1 in the assay on Mus musculus [3]; 0 in the assay with Mus musculus [4]; 1 in the assay with Mus musculus [5]; 0 in the assay on Mus musculus [11]; 0 in the assay on Mus musculus [12]; 1 in the assay on Mus musculus [13]. The Ratio is on record as 0 with Mus musculus [14], 1 with Mus musculus [17] and 1 with Mus musculus [19]. The ED50 was found to be 190 mg/kg with Mus musculus [6], 216 mg/kg in the assay filed under Mus musculus [16] and 241 mg/kg in the assay with Mus musculus [20]. The PI is on record as 1.9 in the assay filed under Mus musculus [9] and 1.5 in the assay filed under Mus musculus [10].
As to `CCC1(c2ccccc2)C(=O)NC(=O)NC1=O` [PHENOBARBITAL], the TPE with Mus musculus [1] stood at 0.5; in the assay with Mus musculus [7], 1 toxicity.
